# Read-outs that look alike come from different tables or passages of the source.
# Columns and labels:
# HLA-A*02:01 [1] = molecular target: T1, HLA-A*02:01 (Homo sapiens, UniProt P04439, D140Y/D185E/D98H/E176V/E277Q/G131W/G231S/I119V/I121R/I166T/I218V/L300P/L318F/N151K/N90K/P208A/P217A/Q86G/Q94H/R138H/R169H/T345S); assay type: binding; conditions: for peptide exchange (in words): NA9 for NV9-FITC on A2, 25 °C
# A2/NA9 = experiment: Thermal stability by nanoscale differential scanning fluorimetry, A2/NA9; set-up: species or system human; conditions: for destabilization of A2 complex (in words): ethanediol, 20% DMSO, Table S5
# Outline: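 Refolded, SEC-purified HLA-A2/peptide complex, 4 µM in citrate-phosphate buffer pH 7.6 (187.3 mM Na₂HPO₄, 6.35 mM citric acid). Mixed 1:1 with solvent or dipeptide at 2x test concentration in the same buffer, giving 2 µM complex. nanoDSF in capillaries: ex 280 nm, em 330 and 350 nm, ramp 1.0 °C/min from 15 or 20 °C to 80 °C.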
# HLA-A*02:01 [2] = molecular target: T1, HLA-A*02:01; assay type: binding
# HLA-A*24:02 = HLA-A*24:02 (Homo sapiens, UniProt P04439, D101N/D140Y/D185E/E176V/E190D/F33S/G103R/G107R/I119L/I121M/I306V/K335N/L105A/L180Q/L300P/N151K/N90K/Q86E/Q94H/R106L/R138H/R89G/T104I/T345S/V100E/W191G/Y123F); assay type: binding; conditions: pre-bound TLn9, ethanol vs 10 mM GF, 25 °C
# Outline: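 Complex (300 nM final) preincubated 15 min with the test compound or 10 mM dipeptide in 50 mM HEPES, 150 mM NaCl, pH 7.5. FITC-labeled incoming peptide added at 100 nM final. Exchange followed in real time by fluorescence anisotropy (ex 494 nm, em 517 nm) at 25 °C.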
# HLA-B*07:02 = HLA-B*07:02 (Homo sapiens, UniProt P01889); assay type: binding; conditions: pre-bound APGIRDHESA
# H-2K^b = H-2K^b (Mus musculus, UniProt P01901); assay type: binding, murine; conditions: pre-bound FAPGNYPAL
# β2m = experiment: Thermal stability by nanoscale differential scanning fluorimetry, β2m; set-up: species or system human
# A2/IV9 = experiment: Thermal stability by nanoscale differential scanning fluorimetry, A2/IV9; set-up: species or system human; conditions: no reagent
# [3] = molecular target: disulfide-stabilized HLA-A*02:01 (Y84C/A139C) (Homo sapiens, UniProt P04439, D140Y/D185E/D98H/E176V/E277Q/G131W/G231S/I119V/I121R/I166T/I218V/L300P/L318F/N151K/N90K/P208A/P217A/Q86G/Q94H/R138H/R169H/T345S/A163C/Y108C); assay type: binding
# [4] = molecular target: disulfide-stabilized HLA-A*02:01 (Y84C/A139C) / beta-2 microglobulin, peptide-free (human); experiment: fluorescence polarisation
# A2/NV9 = experiment: Thermal stability by nanoscale differential scanning fluorimetry, A2/NV9; set-up: species or system human; conditions: no reagent
compound,measurement,setting,value
CCCO [1-propanol],peptide exchange (in words),HLA-A*02:01 [1],ineffective
CCC(C)O (stereo not shown) [2-butanol],peptide exchange (in words),HLA-A*02:01 [1],ineffective
"C[S+](C)[O-] [DMSO, Dimethylsulfoxide]",destabilization of A2 complex (in words),A2/NA9,destabilizes to an extent similar to 10% ethanol
"OCCO [EDO, 1,2-Ethanediol]",peptide exchange (in words),HLA-A*02:01 [1],enhanced exchange only to a minor extent
same,destabilization of A2 complex (in words),A2/NA9,destabilizes A2 only slightly
"CCO [EtOH, Ethanol]",lower endpoint anisotropy with temperature increase (in words),"HLA-A*02:01 [1]; 20% ethanol, 25, 32, 37 °C, less A2 available to bind the incoming peptide",especially dramatic
same,peptide exchange (in words),HLA-A*02:01 [1],10% ethanol showed an acceleration similar to the dipeptide
same,peptide exchange (in words),HLA-A*02:01 [2],considerably less than that of 10 mM GM
same,peptide exchange (in words),HLA-A*24:02,dramatically superior to the dipeptide
same,peptide exchange (in words),HLA-B*07:02,also catalyzes exchange
same,peptide exchange (in words),H-2K^b,also catalyzes exchange
same,ΔTm,"A2/NA9; A2/NA9, 20% ethanol vs no reagent",−16.7 °C
same,Tm,"β2m; 20% solvent, β2m alone, citrate-phosphate buffer pH 7.6, 1.0 °C/min",45 °C
same,ΔTm,"β2m; β2m, 20% solvent vs no reagent",−20.5 °C
"CO [MeOH, Methanol]",peptide exchange (in words),HLA-A*02:01 [1],20% methanol was only slightly slower
ILKEPVHGV [IV9],Tm of complex compared to β2m alone (in words),A2/IV9,not significantly different from those of β2m alone
NLVPKTAMRAVATA [NA9-TAM],acceleration of dissociation by 20% ethanol,[3],about six-fold
NLVPK_(TAMRA)VATA (peptide),fold acceleration of dissociation by 20% ethanol (against no ethanol),[4],6 fold
NLVPMVATV [NV9],Tm of complex compared to β2m alone (in words),A2/NV9,not significantly different from those of β2m alone
